ChEMBL document CHEMBL3286182, “4-aminoquinolone piperidine amides: noncovalent inhibitors of DprE1 with long residence time and potent antimycobacterial activity” (J Med Chem, 2014)
≈ marks a conversion by molar mass, not a printed value. Calls of active or inactive are those of the source. No cut-off for these calls is given here.

Assays:
[1] = biological target: Voltage-gated inwardly rectifying potassium channel KCNH2 (Homo sapiens, UniProt Q12809); assay: Inhibition of human ERG by medium-throughput electrophysiology
[2] = Permeability of the compound from basolateral to apical side in human Caco2 cells; assay type: ADME, cell-based; conditions: Caco-2, read-out: permeability
[3] = tested on: Mycolicibacterium smegmatis; assay: Ratio of IC50 for Mycobacterium smegmatis DprE1 Y321H mutant to IC50 for Mycobacterium smegmatis recombinant wild type DprE1
Procedure, shortened: (§1)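 Recombinant M. smegmatis DprE1 (thioredoxin-6His fusion), wild type or Y321H, 75 nM. Enzyme was preincubated 30 min in FAD assay mix: 50 mM glycylglycine pH 8.5, 200 mM potassium glutamate, 10 μM FAD, 0.002% Brij-35, 2% DMSO. Reaction was started with 300 μM farnesylphosphoryl-β-D-ribofuranose, 0.01 mg/mL HRP and 50 μM amplex red at 25 °C.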

[4] = tested on: Escherichia coli; assay: Antimicrobial activity against Escherichia coli ARC523 at 100 uM; assay type: functional, organism-based
Procedure, shortened: (§2)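 Nonmycobacterial panel of Candida albicans, Gram-negative and Gram-positive pathogens.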

[5] = biological target: Cytochrome P450 2C19 (Homo sapiens, UniProt P33261); assay: Inhibition of CYP2C19 (unknown origin); assay type: ADME
Procedure, shortened: (§3)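 CYP inhibition IC50 measured on isoforms CYP3A4, CYP2D6, CYP2C9, CYP2C19 and CYP1A2.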

[6] = tested on: Mycolicibacterium smegmatis; assay: Binding affinity to Mycobacterium smegmatis recombinant DprE1 assessed as half life
Procedure, shortened: (§4)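 Progress curves (fluorescence vs time) recorded at several inhibitor concentrations with 75 nM Msm DprE1 in the FAD/HRP/Amplex Red coupled assay, pH 8.5, 25 °C. A single-step reversible slow-binding model was fitted globally, with vs and vi fitted per concentration and koff and Kiapp shared. Half-life and residence time were derived from koff.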

[7] = Octanol-water partition coefficient, log D of the compound by shake-flask method; assay type: physicochemical
[8] = tested on: Mycolicibacterium smegmatis; assay: Antimicrobial activity against Mycobacterium smegmatis mc2155 at 100 uM; assay type: functional, organism-based; conditions: str. MC2 155
[9] = tested on: Pseudomonas aeruginosa; assay: Antimicrobial activity against Pseudomonas aeruginosa ARC545 at 100 uM; assay type: functional, organism-based; procedure, shortened: as §2
[10] = tested on: Mycolicibacterium smegmatis; assay: Binding affinity to Mycobacterium smegmatis recombinant DprE1 assessed as residence time; procedure, shortened: as §4
[11] = tested on: Mycobacterium tuberculosis; assay: Antimycobacterial activity against Mycobacterium tuberculosis over expressing DprE1 after 5 days by standard microdilution method; assay type: functional; conditions: 120 h
[12] = tested on: Staphylococcus aureus; assay: Antimicrobial activity against Staphylococcus aureus ARC517 at 100 uM; assay type: functional, organism-based; procedure, shortened: as §2
[13] = Cytotoxicity against human A549 cells after 72 hrs by resazurin based fluorescence assay; assay type: cell-based; conditions: read-out: MIC
Procedure, shortened: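 Cytotoxicity read as MMIC, the MIC on the A549 cell line.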

[14] = biological target: T1, Cytochrome P450 1A2 (Homo sapiens, UniProt P05177); assay: Inhibition of CYP1A2 (unknown origin); assay type: ADME; procedure, shortened: as §3
T1 sequence (P05177 whole entry): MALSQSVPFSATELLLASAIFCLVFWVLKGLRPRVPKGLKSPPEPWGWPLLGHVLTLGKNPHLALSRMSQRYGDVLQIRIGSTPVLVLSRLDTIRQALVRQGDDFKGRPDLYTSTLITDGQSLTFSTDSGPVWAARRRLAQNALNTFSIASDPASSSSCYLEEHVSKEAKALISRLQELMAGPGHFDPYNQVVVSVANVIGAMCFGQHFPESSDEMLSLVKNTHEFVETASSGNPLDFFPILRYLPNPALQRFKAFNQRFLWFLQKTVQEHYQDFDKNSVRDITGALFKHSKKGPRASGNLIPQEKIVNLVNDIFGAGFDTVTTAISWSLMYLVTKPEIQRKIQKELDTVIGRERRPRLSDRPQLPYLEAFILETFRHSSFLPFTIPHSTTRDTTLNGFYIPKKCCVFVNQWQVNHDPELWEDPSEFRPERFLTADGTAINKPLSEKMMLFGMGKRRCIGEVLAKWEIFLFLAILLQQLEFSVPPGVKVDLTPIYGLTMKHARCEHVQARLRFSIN

[15] = tested on: Mycolicibacterium smegmatis; assay: Binding affinity to Mycobacterium smegmatis recombinant DprE1 assessed as dissociation constant; procedure, shortened: as §4
[16] = Inhibition of Mycobacterium smegmatis DprE1 Y321H mutant using farnesylphosphoryl-beta-D-ribofuranose as substrate assessed as conversion of amplex red to resorufin after 30 mins; parameters: species or system Mycolicibacterium smegmatis; procedure, shortened: as §1
[17] = tested on: Escherichia coli; assay: Antimicrobial activity against Escherichia coli ARC524 at 100 uM; assay type: functional, organism-based; procedure, shortened: as §2
[18] = biological target: Mu-type opioid receptor (Homo sapiens, UniProt P35372); assay: Inhibition of mu opioid receptor (unknown origin)
Procedure, shortened: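 Secondary pharmacology panel of binding, enzyme and functional assays covering 24 molecular targets. Activity recorded as a defined Ki/IC50/EC50.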

[19] = tested on: Mycobacterium tuberculosis; assay: Antimycobacterial activity against Mycobacterium tuberculosis over expressing PimA after 5 days by standard microdilution method; assay type: functional; conditions: 120 h
[20] = tested on: Klebsiella pneumoniae; assay: Antimicrobial activity against Klebsiella pneumoniae ARC1865 at 100 uM; assay type: functional, organism-based; procedure, shortened: as §2
[21] = tested on: Mycobacterium tuberculosis; assay: Antimycobacterial activity against Mycobacterium tuberculosis over expressing TopA after 5 days by standard microdilution method; assay type: functional; conditions: 120 h
[22] = tested on: Mycobacterium tuberculosis; assay: Antimycobacterial activity against Mycobacterium tuberculosis H37Rv under hypoxic condition after 6 days by resazurin assay; assay type: functional; conditions: 144 h
[23] = Permeability of the compound from apical to basolateral side in human Caco2 cells; assay type: ADME, cell-based; conditions: Caco-2, read-out: permeability
[24] = Inhibition of Mycobacterium smegmatis recombinant DprE1 using farnesylphosphoryl-beta-D-ribofuranose as substrate assessed as conversion of amplex red to resorufin after 30 mins; parameters: species or system Mycolicibacterium smegmatis
Procedure, shortened: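 Msm DprE1 (thioredoxin-6His fusion of Msm Rv3790) at 75 nM, preincubated 30 min with 10 μM FAD. Buffer: 50 mM glycylglycine pH 8.5, 200 mM potassium glutamate, 0.002% Brij-35, 2% DMSO, 25 °C. Started with 300 μM farnesylphosphoryl-β-D-ribofuranose, 0.01 mg/mL HRP and 50 μM Amplex Red.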

[25] = tested on: Haemophilus influenzae; assay: Antimicrobial activity against Haemophilus influenzae ARC158 at 100 uM; assay type: functional, organism-based; procedure, shortened: as §2
[26] = biological target: Cytochrome P450 2D6 (Homo sapiens, UniProt P10635); assay: Inhibition of CYP2D6 (unknown origin); assay type: ADME; procedure, shortened: as §3
[27] = Fraction unbound in human plasma at 20 uM after 18 hrs by equilibrium dialysis method; assay type: ADME, cell-free
[28] = tested on: Mycobacterium tuberculosis; assay: Antimycobacterial activity against Mycobacterium tuberculosis H37Rv at >MIC after 21 to 28 days; assay type: functional
[29] = tested on: Haemophilus influenzae; assay: Antimicrobial activity against Haemophilus influenzae ARC446 at 100 uM; assay type: functional, organism-based; procedure, shortened: as §2
[30] = Intrinsic clearance in rat cryopreserved hepatocytes assessed per 10^6 cells at 1 uM up to 120 mins by LC-MS/MS analysis; assay type: ADME, cell-based, Hepatocyte; conditions: read-out: CLH
[31] = biological target: Cytochrome P450 2C9 (Homo sapiens, UniProt P11712); assay: Inhibition of CYP2C9 (unknown origin); assay type: ADME; procedure, shortened: as §3
[32] = tested on: Mycobacterium tuberculosis; assay: Antimycobacterial activity against Mycobacterium tuberculosis H37Rv after 5 days by standard microdilution method; assay type: functional; conditions: 120 h
[33] = tested on: Streptococcus pneumoniae; assay: Antimicrobial activity against Streptococcus pneumoniae ARC548 at 100 uM; assay type: functional, organism-based; procedure, shortened: as §2
[34] = Solubility of the compound in 0.1 M phosphate buffer at pH 7.4 after 24 hrs by UV and MS analysis; assay type: physicochemical
[35] = Intrinsic clearance in human liver microsomes at 1 uM up to 30 mins by LC-MS/MS analysis; assay type: ADME; conditions: read-out: CLH
[36] = tested on: Candida albicans; assay: Antimicrobial activity against Candida albicans ARC527 at 100 uM; assay type: functional, organism-based; procedure, shortened: as §2
[37] = biological target: Cytochrome P450 3A4 (Homo sapiens, UniProt P08684); assay: Inhibition of CYP3A4 (unknown origin); assay type: ADME; procedure, shortened: as §3
[38] = tested on: Pseudomonas aeruginosa; assay: Antimicrobial activity against Pseudomonas aeruginosa ARC546 at 100 uM; assay type: functional, organism-based; procedure, shortened: as §2
[39] = tested on: Mycobacterium tuberculosis; assay: Antimycobacterial activity against Mycobacterium tuberculosis over expressing InhA after 5 days by standard microdilution method; assay type: functional; conditions: 120 h
[40] = tested on: Mycolicibacterium smegmatis; assay: Antimicrobial activity against Mycobacterium smegmatis ATCC 607 at 100 uM; assay type: functional, organism-based
[41] = tested on: Mycolicibacterium smegmatis; assay: Binding affinity to Mycobacterium smegmatis recombinant DprE1 at 0.5 to 10000 nM up to 30 mins
[42] = tested on: Mycolicibacterium smegmatis; assay: Binding affinity to Mycobacterium smegmatis DprE1 Y321H mutant at 0.5 to 10000 nM up to 30 mins

Cytochrome P450 2C19, sequence (P33261 whole entry, canonical isoform): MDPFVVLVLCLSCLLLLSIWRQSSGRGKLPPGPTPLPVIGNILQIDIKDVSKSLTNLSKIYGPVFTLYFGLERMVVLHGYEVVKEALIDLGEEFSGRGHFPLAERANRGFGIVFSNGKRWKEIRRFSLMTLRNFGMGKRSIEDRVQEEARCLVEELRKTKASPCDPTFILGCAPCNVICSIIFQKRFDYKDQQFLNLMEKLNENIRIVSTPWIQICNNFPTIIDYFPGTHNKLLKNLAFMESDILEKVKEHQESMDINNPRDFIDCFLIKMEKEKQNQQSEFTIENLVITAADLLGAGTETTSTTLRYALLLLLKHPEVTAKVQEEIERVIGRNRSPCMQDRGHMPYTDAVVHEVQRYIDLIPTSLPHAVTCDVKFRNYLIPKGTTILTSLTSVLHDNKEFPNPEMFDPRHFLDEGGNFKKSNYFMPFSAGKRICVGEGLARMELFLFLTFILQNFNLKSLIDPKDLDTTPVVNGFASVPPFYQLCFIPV
Voltage-gated inwardly rectifying potassium channel KCNH2, sequence (Q12809 whole entry): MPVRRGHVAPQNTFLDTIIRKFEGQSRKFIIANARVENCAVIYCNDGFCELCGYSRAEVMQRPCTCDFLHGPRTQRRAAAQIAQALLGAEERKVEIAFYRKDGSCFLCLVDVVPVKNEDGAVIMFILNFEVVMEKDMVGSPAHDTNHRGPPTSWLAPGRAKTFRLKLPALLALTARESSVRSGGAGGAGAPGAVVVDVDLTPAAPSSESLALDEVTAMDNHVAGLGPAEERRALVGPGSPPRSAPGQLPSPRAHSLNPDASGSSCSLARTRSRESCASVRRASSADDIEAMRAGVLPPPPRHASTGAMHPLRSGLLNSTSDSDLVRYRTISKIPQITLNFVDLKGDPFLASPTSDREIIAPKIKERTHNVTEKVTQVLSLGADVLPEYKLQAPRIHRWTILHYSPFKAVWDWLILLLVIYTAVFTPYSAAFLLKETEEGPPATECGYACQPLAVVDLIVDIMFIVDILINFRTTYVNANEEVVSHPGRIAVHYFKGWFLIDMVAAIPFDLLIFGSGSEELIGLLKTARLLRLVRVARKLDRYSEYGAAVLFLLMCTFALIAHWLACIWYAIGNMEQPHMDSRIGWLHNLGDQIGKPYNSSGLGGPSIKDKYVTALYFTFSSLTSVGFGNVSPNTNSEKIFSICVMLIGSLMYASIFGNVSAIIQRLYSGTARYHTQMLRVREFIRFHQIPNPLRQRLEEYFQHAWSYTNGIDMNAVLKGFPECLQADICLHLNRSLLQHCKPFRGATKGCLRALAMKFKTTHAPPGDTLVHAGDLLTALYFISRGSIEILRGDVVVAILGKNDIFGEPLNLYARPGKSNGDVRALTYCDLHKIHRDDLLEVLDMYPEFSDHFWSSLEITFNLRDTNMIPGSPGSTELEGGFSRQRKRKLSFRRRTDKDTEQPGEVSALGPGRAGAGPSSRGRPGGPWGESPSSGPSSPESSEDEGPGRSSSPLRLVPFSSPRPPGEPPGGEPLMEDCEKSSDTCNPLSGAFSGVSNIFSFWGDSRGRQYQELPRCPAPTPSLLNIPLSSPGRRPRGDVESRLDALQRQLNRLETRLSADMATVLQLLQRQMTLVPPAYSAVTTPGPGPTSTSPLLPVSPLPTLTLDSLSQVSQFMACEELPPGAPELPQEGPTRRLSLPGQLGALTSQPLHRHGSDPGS
Cytochrome P450 2D6, sequence (P10635 whole entry): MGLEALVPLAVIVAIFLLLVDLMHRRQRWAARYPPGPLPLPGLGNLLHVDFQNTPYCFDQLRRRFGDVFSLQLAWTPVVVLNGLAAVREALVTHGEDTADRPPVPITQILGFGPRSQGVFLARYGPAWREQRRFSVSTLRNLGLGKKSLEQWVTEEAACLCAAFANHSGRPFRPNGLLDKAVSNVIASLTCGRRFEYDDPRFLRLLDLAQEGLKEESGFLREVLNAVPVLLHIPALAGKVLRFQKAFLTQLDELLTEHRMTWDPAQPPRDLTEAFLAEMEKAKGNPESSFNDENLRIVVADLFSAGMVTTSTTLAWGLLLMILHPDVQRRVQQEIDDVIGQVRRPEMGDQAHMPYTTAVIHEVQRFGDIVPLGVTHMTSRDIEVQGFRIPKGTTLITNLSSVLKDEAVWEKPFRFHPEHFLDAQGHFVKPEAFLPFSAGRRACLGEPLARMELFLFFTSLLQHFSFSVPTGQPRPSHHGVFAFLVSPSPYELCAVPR
Cytochrome P450 2C9, sequence (P11712 whole entry): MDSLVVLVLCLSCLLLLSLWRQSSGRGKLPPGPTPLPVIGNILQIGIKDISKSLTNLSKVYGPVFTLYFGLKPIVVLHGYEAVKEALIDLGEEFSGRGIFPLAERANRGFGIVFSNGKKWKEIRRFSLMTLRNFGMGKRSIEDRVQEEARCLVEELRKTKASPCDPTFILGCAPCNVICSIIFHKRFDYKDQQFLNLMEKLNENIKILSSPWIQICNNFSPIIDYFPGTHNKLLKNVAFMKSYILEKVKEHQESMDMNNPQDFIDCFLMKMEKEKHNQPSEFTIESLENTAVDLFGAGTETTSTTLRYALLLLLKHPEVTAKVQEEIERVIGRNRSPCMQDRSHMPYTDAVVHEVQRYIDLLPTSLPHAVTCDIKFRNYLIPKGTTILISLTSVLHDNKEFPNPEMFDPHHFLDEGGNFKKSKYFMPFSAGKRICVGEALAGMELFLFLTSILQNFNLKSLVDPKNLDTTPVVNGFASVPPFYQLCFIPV
Mu-type opioid receptor, sequence (P35372 whole entry): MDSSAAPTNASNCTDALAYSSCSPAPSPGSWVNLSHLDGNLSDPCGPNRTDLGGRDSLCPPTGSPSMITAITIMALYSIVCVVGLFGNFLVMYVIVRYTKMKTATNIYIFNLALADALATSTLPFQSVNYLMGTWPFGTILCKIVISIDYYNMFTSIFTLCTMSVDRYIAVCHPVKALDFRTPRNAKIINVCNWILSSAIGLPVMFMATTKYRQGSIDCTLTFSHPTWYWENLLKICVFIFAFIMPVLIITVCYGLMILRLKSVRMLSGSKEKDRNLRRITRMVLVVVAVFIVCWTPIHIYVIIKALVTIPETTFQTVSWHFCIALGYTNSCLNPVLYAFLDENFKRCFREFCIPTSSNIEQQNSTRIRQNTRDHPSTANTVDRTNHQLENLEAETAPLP
Cytochrome P450 3A4, sequence (P08684 whole entry): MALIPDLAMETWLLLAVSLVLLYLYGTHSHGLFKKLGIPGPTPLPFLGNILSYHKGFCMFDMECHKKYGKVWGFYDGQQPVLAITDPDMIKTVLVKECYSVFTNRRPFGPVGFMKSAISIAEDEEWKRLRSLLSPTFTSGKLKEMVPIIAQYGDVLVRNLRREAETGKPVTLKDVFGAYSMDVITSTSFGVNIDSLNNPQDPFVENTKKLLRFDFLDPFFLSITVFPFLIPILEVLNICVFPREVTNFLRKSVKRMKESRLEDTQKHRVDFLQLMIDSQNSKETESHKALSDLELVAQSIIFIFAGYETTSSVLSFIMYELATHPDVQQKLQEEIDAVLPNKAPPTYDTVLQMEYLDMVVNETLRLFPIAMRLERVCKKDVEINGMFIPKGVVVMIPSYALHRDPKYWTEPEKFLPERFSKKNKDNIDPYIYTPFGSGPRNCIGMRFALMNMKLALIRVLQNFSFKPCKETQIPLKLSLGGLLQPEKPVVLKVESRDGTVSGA

Cn1ncc(C(=O)N2CCC(Nc3cc(=O)[nH]c4ccccc34)CC2)c1Cl
IC50 [1]: > 100000 nM
Papp B→A [2]: 14 ×10⁻⁶ cm/s
fold change (FC) [3]: > 63
Activity [4]: inactive
INH [5]: > 30 µM
T1/2 [6]: 1.2 h
logD [7]: 1.6
Activity [8]: inactive
Activity [9]: inactive
TIME [10]: 1.73 h
MIC [11]: > 100 µM
Activity [12]: inactive
MCC at 72 h [13]: > 200 µM
INH [14]: > 30 µM
Kdiss [15]: 0.00016 s⁻¹
IC50 [16]: > 10000 nM
Activity [17]: inactive
IC50 [18]: 21900 nM
MIC [19]: 3.1 µM (≈ 1.2 µg/mL)
Activity [20]: inactive
MIC [21]: 3.1 µM (≈ 1.2 µg/mL)
IC80 [22]: > 100000 nM
Papp A→B [23]: 0.5 ×10⁻⁶ cm/s
IC50 [24]: 150 nM
Activity [25]: inactive
INH [26]: > 30 µM
fraction unbound at 18 h, 20 µM [27]: 0.3
MBC [28]: 6.3 µM (≈ 2.43 µg/mL)
Activity [29]: inactive
hepatocyte CLint at 1 µM [30]: 1.5 µL/min/1e6 cells
INH [31]: > 30 µM
MIC [32]: 6.25 µM (≈ 2.41 µg/mL)
Activity [33]: inactive
solubility at 24 h [34]: 255 µM (≈ 98.4 µg/mL)
microsomal CLint at 1 µM [35]: < 4 µL/min/mg
Activity [36]: inactive
INH [37]: > 30 µM
Activity [38]: inactive
MIC [39]: 6.3 µM (≈ 2.43 µg/mL)
Activity [40]: inactive

Cn1ncc(C(=O)N2[C@@H]3CC[C@H]2C[C@@H](Nc2cc(=O)[nH]c4ccc(F)cc24)C3)c1Cl
fold change (FC) [3]: 12
MIC [11]: 6.25 µM (≈ 2.69 µg/mL)
IC50 [16]: 550 nM
Activity [41]: Active
Activity [42]: Active
IC50 [24]: 30 nM
MIC [32]: 0.39 µM (≈ 0.168 µg/mL)
